Laboratory results as given in ChEMBL document CHEMBL4513216, “Probing the Open Global Health Chemical Diversity Library for Multistage-Active Starting Points for Next-Generation Antimalarials” (ACS Infect Dis, 2020).

Test: Toxicity liver stage against HepG2, at 10uM
Type: cell-based
Parameters: test concentration 10 uM, cell line HepG2-A16-CD81EGFP
Details: human, HepG2-A16-CD81EGFP cells; read-out: INHIBITION
How it was run: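 Uninfected HepG2-A16-CD81EGFP cells, 3 × 10^3 per well, 1536-well, plated on prespotted compound at 10 μM final, parasite-free screening media added to match infected plates; puromycin 10 μM positive, DMSO 0.5% negative; run in parallel with 48 h PbLuc assay at 37 °C, 5% CO2; viability by CellTiter-Glo luminescence, normalized to controls.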

| Compound | cytotoxicity at 10 µM [%] |
| --- | --- |
| Cc1cc(C)n(CC2(CNC(=O)C(c3ccc(F)cc3)N(C)C)CC2)n1 (stereo not given) | 0.438 |
| CC(C)S(=O)(=O)N1CCC(Cc2cccc(C(=O)O)c2)C1 (stereo not given) | 1.31 |
| Nc1ncccc1CN1CCOCC1CC(=O)NCc1ccccn1 (stereo not given) | 9.66 |
| c1ccc(OCc2nnc3n2CCN(CC2CCOCC2)C3)nc1 | 1.65 |
| Cc1ccc(-c2nc(CN3CCCC3Cn3cncn3)co2)cc1 (stereo not given) | -7.29 |
| Cc1cccc(CN2CC[C@@H]3[C@@H]2CCN3C(=O)Cc2ccsc2)n1 | -107 |
| Cc1ccc(C)c(OCCN2CCC(N3CCNC3=O)CC2)c1 | 1.85 |
| CC1(Cc2ccccn2)NCCc2[nH]cnc21 (stereo not given) | -5.18 |
| CCOCC1CN(CCOCc2ccccc2)Cc2c1cnn2C (stereo not given) | -132 |
| COCC(=O)N1CC(c2csc(NC(C)=O)n2)C1 | -8.8 |
| CC(C)c1nc(NC(=O)CCCn2cccc2)n(C)n1 | -7.71 |
| O=C(NC[C@H]1OC[C@@H](NC2COC2)[C@@H]1O)C1CCCC1 | -3.11 |
| C[C@@H]1CN(c2nc(O)cc(Cc3ccccc3F)n2)C[C@H](C)O1 | 5.31 |
| c1cn(-c2ccc(N3CCC(NC4CC4)CC3)cc2)cn1 | 5.16 |
| COc1ccc(CNC(=O)NCc2ccc(C(N)=O)cc2)cn1 | -2.94 |
| CC(=O)N1CCCN(C(=O)NCCCN(C)S(C)(=O)=O)CC1 | -2.44 |
| CC(C)N(C)CCCNC(=O)c1cnc(-c2ccccc2)nc1 | -6.13 |
| O=C1CC2(CCCCN2C(=O)c2ccco2)CN1c1cccnc1 (stereo not given) | -1.69 |
| CNC(=O)C1(C)CN(S(=O)(=O)c2cccc(OC)c2)CCO1 (stereo not given) | -1.43 |
| Cc1nc(C2CCCN2C(=O)Cc2ccc(F)cc2)nc(O)c1C (stereo not given) | -30.4 |
| CNC(=O)[C@H]1C[C@H]2CN(C(=O)Nc3ccccc3)C[C@@H]1O2 | 1.91 |
| CC(=O)Nc1cc(C(=O)N2CCOCC2c2ccc(C)o2)ccc1F (stereo not given) | -3.08 |

| Compound | cytotoxicity at 10 µM [%] |
| --- | --- |
| CCC(C(=O)NC(C)(C)C)n1ccc2ncccc2c1=O (stereo not given) | 3.69 |
| CN(C)c1ccc(CN(CCCn2ccnc2)Cc2c[nH]cn2)cc1 | -1.34 |
| CN1CCN(C(=O)c2cc3sccc3n2Cc2ccc(Cl)cc2)CC1 | 1.05 |
| Cn1cncc1CN1CCC2(CC1)CCN2c1ncccn1 | 9.61 |
| O=C(c1cscn1)N1CC[C@@H]2[C@@H]1CCN2C1CCOCC1 | 2.11 |
| COC(=O)c1ccc(N2CCN(C(=O)c3cc(C)no3)C(C)C2)cc1 (stereo not given) | -0.192 |
| COCCC(=O)N1CC[C@@H]2O[C@@H](C)C[C@H]2C1 | -2.78 |
| COc1ccc(F)cc1S(=O)(=O)NCC(c1cccn1C)N(C)C (stereo not given) | -20.7 |
| CC(C(=O)N1CCOCC1)n1cncn1 (stereo not given) | -1.45 |
| COc1cccc(CC(=O)N2CCc3nc(C(N)=O)sc3CC2)c1 | 9.94 |
| CCOCCC1(CNC(=O)c2ccc(C)nc2)CCCC1 | 7.25 |
| CN(C)c1ccc(C(=O)Nc2cnn(Cc3ccccn3)c2)cc1 | -8.36 |
| CC(=O)OCc1ccc(CN2CCCCCC2c2cc(C)no2)o1 (stereo not given) | -13.1 |
| Cc1ccc(C(=O)Nc2nnc(C3CC3)s2)c(-n2cnnn2)c1C | 12.3 |
| Cc1nsc(NC(=O)N2CCc3sccc3C2)n1 | 18.5 |
| Cc1cc(N2CCCC2c2nnc3n2CCCCC3)nc(C)n1 (stereo not given) | 9.59 |
| CC(=O)N1CCC(N2CCOC[C@H]2c2nc(-c3ccncc3)c[nH]2)CC1 | 1.58 |
| CC(C)Nc1nc2c(c(N(C)C)n1)CCN(Cc1nccn1C)CC2 | 1.35 |
| c1ccc(NC[C@@H]2CCC[C@@H]3CN(Cc4csnn4)C[C@@H]32)nc1 | -114 |
| Cc1ccc(C(=O)NC(CN2CCCC2)c2ccccc2)c(=O)[nH]1 (stereo not given) | -2.32 |
| Cc1cc(=O)c2ccccc2n1CC1CCCN(C)C1 (stereo not given) | -5.82 |
| O=C(O)[C@@H]1CN(CC2CCC2)C[C@H]1c1ccc(F)cc1 | -3.62 |

| Compound | cytotoxicity at 10 µM [%] |
| --- | --- |
| Cn1cnnc1C1CCCN1C(=O)Nc1cccc(OC(F)F)c1 (stereo not given) | 8.25 |
| CC(C)N(CCCNC(=O)C1CCOCC1)S(C)(=O)=O | 0.617 |
| CCN(CC1CCCO1)C(=O)Nc1cc(C)ccc1S(C)(=O)=O (stereo not given) | -12.5 |
| CC(=O)N1Cc2nccn2CC(CNC(=O)c2cnccn2)C1 (stereo not given) | -144 |
| COCCN(C)CCN1CC2(CCN(C3CCCNC3)CC2)OC1=O (stereo not given) | 2.28 |
| CNC(=O)[C@@H]1C[C@H](n2cc(-c3ccc(Cl)cc3)nn2)CN1 | 5.89 |
| Cc1ccc(NC(=O)CNC(C)CN2CCCCC2)c(F)c1 (stereo not given) | -51.6 |
| CC1CCN(c2ccc(CNC(=O)NCCn3ccnc3)cn2)CC1 | -9.48 |
| CC(C)c1cc(CN(C)C(=O)CN2CCCCC2=O)no1 | 8.01 |
| CNC(=O)NC(=O)C(C)N(C)CCCc1cc(-c2ccccc2)no1 (stereo not given) | -11.6 |
| COc1ccc(OCCCN2CCOC(Cn3cccn3)C2)cc1 (stereo not given) | 5.34 |
| C=C(C)COc1ccccc1C(=O)NCCc1cc(O)nc(C)n1 | -0.355 |
| COc1ccnc(N2CCN(C(=O)c3ccn(C)c(=O)c3)CC2)n1 | -13.7 |
| Cc1nn(C)c(C)c1NC(=O)CN1CCc2c(nc(C3CC3)n2C)C1 | -5.31 |
| Cc1noc(C)c1CN1C[C@@H](OCC(=O)N(C)C)[C@H]2OCCC[C@H]21 | 12.1 |
| Cc1nccn1-c1ccc(NC(=O)C2CCCN2CC2CC2)cc1 (stereo not given) | -14 |
| Cc1nc(CNC(=O)CC2C(=O)NCCN2Cc2ccccc2C)n[nH]1 (stereo not given) | -7.21 |
| CCN(CC)C1(Cc2cc(COC)on2)COC1 | -2.45 |
| O=C(NCc1nc(NC2CCCC2)c2cc(Cl)ccc2n1)c1cncs1 | 4.15 |
| CC(C)NC(=O)[C@@H]1C[C@H](N)CN1C(=O)c1cc2c([nH]c1=O)CCCC2 | 10.5 |
| NC(=O)N1CCCC(C(=O)N2CCc3c(nc(CC4CC4)[nH]c3=O)C2)C1 (stereo not given) | -13.8 |
| CC(C)c1nc(C2CCCN2C(=O)CN(C)Cc2ccccc2)no1 (stereo not given) | -4.86 |

| Compound | cytotoxicity at 10 µM [%] |
| --- | --- |
| Cc1cnn(CCNCC(O)c2ccc(C(F)(F)F)cc2)c1 (stereo not given) | 4.48 |
| CC(C)(C)c1nnc(CN2CCOC(Cn3cncn3)C2)o1 (stereo not given) | -1.5 |
| CSCC(CCO)NC(=O)Nc1cccc(Br)c1C (stereo not given) | -3.7 |
| COc1cc(OC)cc(-c2noc(C(N)CCSC)n2)c1 (stereo not given) | -3.18 |
| Cc1noc(C)c1CCC(=O)N1CCCN(C)CC1 | -14.1 |
| CC(C)=CCN1CCN(Cc2nccn2C)C(C)C1 (stereo not given) | -14.4 |
| Cc1[nH]ccc1C(=O)N(C)C1CC(=O)N(Cc2ccccc2)C1=O (stereo not given) | 8.76 |
| Cc1ccsc1C(=O)N1CC[C@@H](N(C)C)[C@@H]1Cc1cnn(C)c1 | -77.6 |
| CCc1cccc2cc(CNCCCN3CCOCC3)c(=O)[nH]c12 | -0.918 |
| CC(C)[C@H](NC(=O)NC1CCS(=O)(=O)C1)C(=O)NCc1cccnc1 (stereo not given in full) | 5.47 |
| CNC(=O)C1CN(Cc2cc(C)on2)CCN(C2CCOCC2)C1 (stereo not given) | 9.81 |
| NC(=O)COc1cccc(Cn2cc(Br)cn2)c1 | 1.98 |
| COc1cc(N2C[C@@H]3COC[C@@H](Cc4nnc(C)o4)[C@@H]3C2)ncn1 | -112 |
| COc1ccc(CNC2CCc3ncnn3C2)cc1OCCCC#N (stereo not given) | -5.45 |
| CCc1[nH]c2c(CNC(=O)C3CCN(C)C3)cc(C)cc2c1C (stereo not given) | -7.71 |
| CCCNC(=O)C1CCN(Cc2csc(C(C)(C)C)n2)CC1 | -9.11 |
| CSCC(CCO)NC(=O)c1cccc(C)c1Cl (stereo not given) | 16.8 |
| O=C(CS(=O)(=O)Cc1cc(Cl)c2c(c1)OCCCO2)NCC1CC1 | 1.07 |
| CN(Cc1ccc(F)cc1)CC1(O)CCN(C(=O)c2cccn2C)C1 (stereo not given) | -3.19 |
| FC(F)(F)c1cc(NCCCn2cccn2)nc(-c2cccnc2)n1 | 8.06 |
| Cc1cnc(N2CCC3(CC2)C(c2ccccc2)CC(=O)N3C)nc1 (stereo not given) | -4.35 |
| CN(Cc1cnn(C)c1)C(=O)c1ccc(Cl)c(N2CCNC2=O)c1 | -10.8 |

| Compound | cytotoxicity at 10 µM [%] |
| --- | --- |
| O=C1CC(C(=O)O)C2(CCN(C(=O)NCc3ccc(Cl)cc3)CC2)N1 (stereo not given) | 7.66 |
| Cc1cc(CN2CCN(CC(O)c3ccc(C)c(C)c3)CC2)no1 (stereo not given) | -2.96 |
| COc1ccc2cc(NC(=O)CCCNc3ncccn3)cnc2c1 | -50.5 |
| CC(OCC1CC1)C(=O)N1CCCN(c2nc3ccccc3[nH]2)CC1 (stereo not given) | -0.657 |
| N#Cc1c(F)cccc1Nc1cnn(CC(O)CN2CCOCC2)c1 (stereo not given) | -1.47 |
| CSc1nccc(N2C[C@H]3CC[C@@H](C2)N(CC2CCC2)C3=O)n1 | 1.88 |
| Cc1noc([C@@H]2C[C@H](NC(=O)Nc3cccc(F)c3)CN2C)n1 | -2.17 |
| CN(C)CC1(O)CCN(S(=O)(=O)c2cccc(F)c2)C1 (stereo not given) | 2.36 |
| CCN(C(=O)CCc1ccc2c(c1)OCO2)C1CC(=O)NC1=O (stereo not given) | -3.88 |
| Cc1cnc(CNc2c(F)cccc2-n2cccn2)o1 | 15.6 |
| Cc1cccc(C2CCCN2C(=O)CN(C)S(C)(=O)=O)c1C (stereo not given) | 12.3 |
| CC(NC(=O)NCc1ccc(Cl)s1)c1ccccn1 (stereo not given) | 1.64 |
| CN(c1ncccc1CNC(=O)c1csnn1)C1CCCCC1 | -9.31 |
| CC(c1ccccc1F)N(C(=O)CSCC(N)=O)C1CC1 (stereo not given) | -54.9 |
| Cc1nc(C)c(CNC(=O)N2CCN(c3ccc(Cl)cn3)CC2)s1 | 55.8 |
| Cc1nc(C(F)(F)F)nc(N2CCC3(CC2)CC(C(=O)O)N(C)C3)c1C (stereo not given) | -4.14 |
| COC(=O)C(c1cc(F)ccc1F)N(C)C(=O)c1cccnc1O (stereo not given) | -0.289 |
| CCN1C(=O)[C@]2(CC[C@@H]3CN(C(=O)NCC(C)C)C[C@@H]32)N=C1C | 9.16 |
| Cc1cscc1-c1nc(C2CCOC2)no1 (stereo not given) | 8.4 |
| O=C(NCc1ccccc1)c1nnc2ccc(N3CCOCC3)cc2n1 | 11.2 |
| Cc1cc(C(=O)N2CCC(NC(=O)c3cccnc3)CC2)c(C)o1 | -2.44 |
| Cc1cc(CCC(=O)N2CCCC2)nc(C2CCCN2)n1 (stereo not given) | 5.91 |
